Measured values of several laboratories.
Protocols differ between the studies behind these lines.
Target: Protein kinase C gamma type (PRKCG, Homo sapiens, UniProt P05129)

Compound | test | setting | measurement | value
CC(C)(C)c1nc2c(s1)c1nc(N)ncc1c1ccc(NS(=O)(=O)c3c(F)cccc3F)c(F)c12 | enzyme activity, inhibitor, radiometric | 1 µM | remaining activity | 103%
CNC(=O)c1cc(Oc2ccc(NC(=O)Nc3ccc(Cl)c(C(F)(F)F)c3)cc2)ccn1 | enzyme activity, inhibitor | 10 µM | inhibition | 9%
Cc1cnc(NC2CCOCC2)nc1-n1cnc(C(=O)NC(CN)c2cc(F)cc(Cl)c2)c1 (stereo not shown) | enzyme activity, inhibitor, radiometric | 1 µM | remaining activity | 85%
COc1cc(/C=C/C(=O)CC(=O)/C=C/c2ccc(O)c(OC)c2)ccc1O | enzyme activity, inhibitor | 1 µM | activity vs control | 85%
O=C1NC(=O)c2cc(Nc3ccc(F)cc3)c(Nc3ccc(F)cc3)cc21 | cell-free assay | 0.5 µM | remaining signal | 102%
C[C@@H](N)[C@H]1CC[C@H](C(=O)Nc2ccncc2)CC1 | enzyme activity, inhibitor, TR-FRET | 10 µM | inhibition | 6.8%
FC(F)(F)Oc1cccc(-c2cnc3ccc(-c4ccncc4)nn23)c1 | enzyme activity, inhibitor, radiometric | 5 µM | activity vs control | 76%
Cc1sc(C(=O)NC2COC2)cc1-n1cc(NC(=O)Nc2c(F)cccc2Cl)cn1 | enzyme activity, inhibitor | 10 µM | remaining activity | 102%
COc1cc2ncnc(Nc3ccc(Oc4ccccc4)cc3C)c2cc1OC | enzyme activity, inhibitor | 1 µM | inhibition | -3%
CN1CC(Oc2cnc(C#N)cc2-c2ccn3nc(NC(=O)C4CC4)cc3c2)C1 | enzyme activity, inhibitor | 1 µM | inhibition | 1%
COc1cc(Nc2cnc(C#N)c(O[C@H](C)CN(C)C)n2)ncc1-c1cnn(C)c1 | enzyme activity, inhibitor, radiometric | 10 µM | remaining activity | 80%
Cc1cc(NC(=O)c2cccc3cc(-c4cccc5[nH]nc(N)c45)ccc23)ccc1F | enzyme activity, inhibitor | 0.1 µM | activity vs control | 92%
O=C(Nc1cnn(-c2csc(C(=O)NC3COC3)c2)c1)Nc1ccccc1Cl | enzyme activity, inhibitor | 5 µM | remaining activity | 98%
CCCS(=O)(=O)Nc1ccc(F)c(C(=O)c2c[nH]c3ncc(-c4ccc(Cl)cc4)cc23)c1F | enzyme activity, inhibitor | 1 µM | inhibition | < 20%
CCN(CC)c1ccc(C2=NNC(=O)CC2C)cc1[N+](=O)[O-] (stereo not shown) | enzyme activity, inhibitor | 10 µM | remaining activity | 96%
COc1cc(Cl)c(C(=O)N[C@@H](CN[C@H]2CC[C@@H](N)CC2)Cc2ccc(C#N)cc2)cc1-c1ccc(CN[C@H](C)c2ccc(C)cc2)o1 | enzyme activity, inhibitor | 1 µM | remaining activity | 98%
